Assay [1] addresses Phosphatidylinositol 4-phosphate 3-kinase C2 domain-containing subunit beta (Homo sapiens, UniProt O00750). The experiment in a line: Inhibition of PIK3C2B in human HeLa cells lysate at 10 uM pre incubated for 15 mins followed by ATP acyl phosphate probe addition and measured after 10 mins by LC-MS/MS analysis relative to control. In kind it is subcellular. Conditions: time 25.0 min.

Assay [2] has as its target T1, Phosphatidylinositol 5-phosphate 4-kinase type-2 gamma (Homo sapiens) (UniProt Q8TBX8).
T1 sequence (whole entry): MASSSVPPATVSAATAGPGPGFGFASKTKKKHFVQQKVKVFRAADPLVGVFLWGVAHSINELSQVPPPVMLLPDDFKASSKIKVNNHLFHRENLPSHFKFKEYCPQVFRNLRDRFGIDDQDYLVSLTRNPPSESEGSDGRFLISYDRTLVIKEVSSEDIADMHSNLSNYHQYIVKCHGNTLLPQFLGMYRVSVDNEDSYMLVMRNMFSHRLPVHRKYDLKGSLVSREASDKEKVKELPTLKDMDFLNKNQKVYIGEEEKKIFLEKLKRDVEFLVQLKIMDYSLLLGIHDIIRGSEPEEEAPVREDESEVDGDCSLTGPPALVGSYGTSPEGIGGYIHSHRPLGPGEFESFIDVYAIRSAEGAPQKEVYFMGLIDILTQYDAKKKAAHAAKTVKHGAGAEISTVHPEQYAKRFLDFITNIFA
The assay can be described thus: Inhibition of PIP5K2C LIP1 site in human HeLa cells lysate at 50 uM pre incubated for 15 mins followed by ATP acyl phosphate probe addition and measured after 10 mins by LC-MS/MS analysis relative to control. As to conditions: time 25.0 min. The assay is classed as subcellular.

In assay [3] the test system is Mus musculus. The assay can be described thus: Antiangiogenic activity in C57Bl/6 mouse implanted with matrigel assessed as reduction in bFGF-induced angiogenesis at 50 mg/kg, ip for 6 days by Masson's trichrome staining based assay. In kind it is functional, organism-based. Conditions: time 6.0 day. The method, boiled down: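 Mice were implanted with Matrigel containing 400 ng/mL bFGF. From the next day they received drug or vehicle for 6 days. Plugs were then harvested, sectioned and stained with Masson's trichrome; hemoglobin content of the plugs was also measured. n = 6 mice, 9 slices.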

The target of assay [4] is STE20-like serine/threonine-protein kinase (Homo sapiens, UniProt Q9H2G2). The experiment in a line: Inhibition of SLK in human HeLa cells lysate pre incubated for 15 mins followed by ATP acyl phosphate probe addition and measured after 10 mins by LC-MS/MS analysis. The assay is classed as subcellular.
Sequence of STE20-like serine/threonine-protein kinase (Q9H2G2 whole entry): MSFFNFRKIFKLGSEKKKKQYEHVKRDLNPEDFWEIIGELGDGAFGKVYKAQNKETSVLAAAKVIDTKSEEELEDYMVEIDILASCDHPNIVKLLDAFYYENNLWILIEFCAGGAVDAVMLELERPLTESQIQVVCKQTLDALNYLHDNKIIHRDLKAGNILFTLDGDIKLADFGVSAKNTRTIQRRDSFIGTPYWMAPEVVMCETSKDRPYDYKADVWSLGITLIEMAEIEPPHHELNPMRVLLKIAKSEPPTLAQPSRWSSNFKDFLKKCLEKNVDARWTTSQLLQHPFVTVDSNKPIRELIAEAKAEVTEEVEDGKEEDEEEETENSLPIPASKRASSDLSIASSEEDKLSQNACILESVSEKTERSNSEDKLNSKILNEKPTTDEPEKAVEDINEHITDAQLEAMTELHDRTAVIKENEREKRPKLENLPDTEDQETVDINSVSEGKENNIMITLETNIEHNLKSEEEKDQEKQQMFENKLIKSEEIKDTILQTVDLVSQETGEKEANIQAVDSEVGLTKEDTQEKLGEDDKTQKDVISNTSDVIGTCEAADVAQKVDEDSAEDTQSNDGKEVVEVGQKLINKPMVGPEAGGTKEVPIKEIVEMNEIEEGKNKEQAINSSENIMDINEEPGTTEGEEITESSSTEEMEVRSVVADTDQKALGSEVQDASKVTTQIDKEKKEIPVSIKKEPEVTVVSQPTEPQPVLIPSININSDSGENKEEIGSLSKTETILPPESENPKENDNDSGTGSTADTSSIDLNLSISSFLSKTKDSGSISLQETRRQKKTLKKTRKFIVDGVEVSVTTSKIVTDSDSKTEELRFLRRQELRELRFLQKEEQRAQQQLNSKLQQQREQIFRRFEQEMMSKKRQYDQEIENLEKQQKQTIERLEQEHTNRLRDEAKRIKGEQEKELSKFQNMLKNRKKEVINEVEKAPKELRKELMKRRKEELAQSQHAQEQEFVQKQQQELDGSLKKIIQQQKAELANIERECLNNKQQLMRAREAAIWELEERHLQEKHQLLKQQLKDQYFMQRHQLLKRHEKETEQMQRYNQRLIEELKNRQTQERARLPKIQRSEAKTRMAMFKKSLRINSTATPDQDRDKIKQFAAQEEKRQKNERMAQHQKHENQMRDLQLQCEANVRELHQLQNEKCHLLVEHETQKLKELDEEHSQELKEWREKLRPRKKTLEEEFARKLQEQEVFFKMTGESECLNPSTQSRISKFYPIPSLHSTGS
Assay [5] concerns the target T2, Serine/threonine-protein kinase Nek9 (Homo sapiens) (UniProt Q8TD19).
T2 sequence (whole entry): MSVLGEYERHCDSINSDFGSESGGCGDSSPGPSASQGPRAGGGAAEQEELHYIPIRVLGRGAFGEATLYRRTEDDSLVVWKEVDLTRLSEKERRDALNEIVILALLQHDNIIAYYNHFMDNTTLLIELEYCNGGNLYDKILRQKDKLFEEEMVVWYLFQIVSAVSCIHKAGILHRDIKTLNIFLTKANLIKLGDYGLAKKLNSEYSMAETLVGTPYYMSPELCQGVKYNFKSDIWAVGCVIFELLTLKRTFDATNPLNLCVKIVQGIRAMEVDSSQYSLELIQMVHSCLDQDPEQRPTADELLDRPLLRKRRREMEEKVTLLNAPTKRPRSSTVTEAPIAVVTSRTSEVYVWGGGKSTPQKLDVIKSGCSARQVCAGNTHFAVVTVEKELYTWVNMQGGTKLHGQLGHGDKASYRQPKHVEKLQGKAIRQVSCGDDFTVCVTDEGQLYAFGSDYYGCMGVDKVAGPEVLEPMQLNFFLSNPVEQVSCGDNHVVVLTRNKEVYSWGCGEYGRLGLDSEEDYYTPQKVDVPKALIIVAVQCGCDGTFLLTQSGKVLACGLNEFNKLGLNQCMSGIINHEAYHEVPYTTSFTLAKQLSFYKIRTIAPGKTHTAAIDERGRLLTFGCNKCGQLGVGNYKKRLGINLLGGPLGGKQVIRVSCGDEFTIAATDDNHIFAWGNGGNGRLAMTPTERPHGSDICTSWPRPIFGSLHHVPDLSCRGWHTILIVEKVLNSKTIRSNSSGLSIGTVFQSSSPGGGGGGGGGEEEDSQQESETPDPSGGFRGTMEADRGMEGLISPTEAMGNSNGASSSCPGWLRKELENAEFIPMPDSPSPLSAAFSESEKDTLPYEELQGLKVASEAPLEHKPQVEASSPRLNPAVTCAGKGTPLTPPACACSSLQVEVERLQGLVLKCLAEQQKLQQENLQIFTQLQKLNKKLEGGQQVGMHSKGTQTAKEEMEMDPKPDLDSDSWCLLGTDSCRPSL
The experiment in a line: Inhibition of NEK9 in human HeLa cells lysate at 2 uM pre incubated for 15 mins followed by ADP acyl phosphate probe addition and measured after 10 mins by LC-MS/MS analysis relative to control. Conditions: time 25.0 min. The assay is classed as subcellular.

The target in assay [6] is Epidermal growth factor receptor (Homo sapiens, UniProt P00533). The assay can be described thus: Inhibition of EGFR in human HeLa cells lysate at 10 uM pre incubated for 15 mins followed by ADP acyl phosphate probe addition and measured after 10 mins by LC-MS/MS analysis relative to control. Conditions: time 25.0 min. In kind it is subcellular.
Sequence of Epidermal growth factor receptor (P00533 whole entry): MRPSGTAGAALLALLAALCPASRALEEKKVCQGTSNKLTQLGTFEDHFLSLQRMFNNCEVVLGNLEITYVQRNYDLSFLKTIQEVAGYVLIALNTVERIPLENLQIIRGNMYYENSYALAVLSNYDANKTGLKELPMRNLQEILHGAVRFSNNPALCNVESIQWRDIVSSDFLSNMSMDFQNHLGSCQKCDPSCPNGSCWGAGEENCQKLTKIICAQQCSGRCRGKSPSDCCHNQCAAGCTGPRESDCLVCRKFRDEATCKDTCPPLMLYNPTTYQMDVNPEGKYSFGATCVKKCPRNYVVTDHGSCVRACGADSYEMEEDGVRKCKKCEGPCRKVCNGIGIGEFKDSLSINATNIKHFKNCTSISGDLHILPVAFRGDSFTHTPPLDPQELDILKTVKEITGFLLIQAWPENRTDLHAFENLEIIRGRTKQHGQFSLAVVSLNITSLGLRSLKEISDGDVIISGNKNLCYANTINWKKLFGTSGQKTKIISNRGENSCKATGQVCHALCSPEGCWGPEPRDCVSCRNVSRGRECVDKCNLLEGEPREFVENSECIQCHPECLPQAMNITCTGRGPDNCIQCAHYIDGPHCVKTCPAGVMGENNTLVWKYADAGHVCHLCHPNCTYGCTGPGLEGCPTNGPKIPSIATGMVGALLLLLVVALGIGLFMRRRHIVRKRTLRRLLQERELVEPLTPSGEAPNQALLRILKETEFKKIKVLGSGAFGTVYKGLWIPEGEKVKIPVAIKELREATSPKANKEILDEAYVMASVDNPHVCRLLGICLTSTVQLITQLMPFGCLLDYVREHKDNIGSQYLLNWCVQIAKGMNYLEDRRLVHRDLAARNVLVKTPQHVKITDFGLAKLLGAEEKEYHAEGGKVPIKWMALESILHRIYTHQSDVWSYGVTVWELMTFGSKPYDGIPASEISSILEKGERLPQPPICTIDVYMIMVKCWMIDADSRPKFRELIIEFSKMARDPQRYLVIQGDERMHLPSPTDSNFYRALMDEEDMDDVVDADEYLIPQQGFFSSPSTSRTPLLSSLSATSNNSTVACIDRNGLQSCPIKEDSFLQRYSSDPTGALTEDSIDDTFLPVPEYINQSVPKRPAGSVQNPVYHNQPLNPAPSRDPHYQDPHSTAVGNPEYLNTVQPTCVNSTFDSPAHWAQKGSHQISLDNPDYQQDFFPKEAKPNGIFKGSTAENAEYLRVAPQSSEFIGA
Assay [7] addresses Serine/threonine-protein kinase 24 (Homo sapiens, UniProt Q9Y6E0). The assay can be described thus: Inhibition of MST3 in human HeLa cells lysate pre incubated for 15 mins followed by ADP acyl phosphate probe addition and measured after 10 mins by LC-MS/MS analysis. The assay is classed as subcellular.
Assay [8] deals with Tyrosine-protein kinase receptor UFO (Homo sapiens, UniProt P30530). The assay can be described thus: Inhibition of AXL in human HeLa cells lysate pre incubated for 15 mins followed by ADP acyl phosphate probe addition and measured after 10 mins by LC-MS/MS analysis. In kind it is subcellular. In short, it runs like this:
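KiNativ-type profiling in HeLa lysate (5 mg/mL total protein). Lysate preincubated 15 min with inhibitor at 50, 10, 2, 0.8 or 0 μM, then ATP or ADP acylphosphate probe added (5 μM final) for 10 min. Reaction stopped with urea and analysed by targeted MS, using up to four fragment ions per kinase peptide-probe conjugate. % inhibition calculated against untreated lysate. Duplicate reactions.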

The target in assay [9] is Cyclin-dependent kinase 2 (Homo sapiens, UniProt P24941). The experiment in a line: Inhibition of CDK2 in human HeLa cells lysate at 2 uM pre incubated for 15 mins followed by ATP acyl phosphate probe addition and measured after 10 mins by LC-MS/MS analysis relative to control. In kind it is subcellular. Conditions: time 25.0 min. In short, it runs like this: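 KiNativ profiling in HeLa lysate (5 mg/mL total protein). Lysate incubated 15 min with inhibitor at 50, 10, 2, 0.8 or 0 μM. ATP or ADP acylphosphate probe then added (5 μM final) and reacted 10 min. Reaction stopped with urea and analysed by targeted MS, using up to four fragment ions per kinase peptide-probe conjugate. % inhibition taken against untreated lysate. Run in duplicate.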

Assay [10] concerns the target Tyrosine-protein kinase Fer (Homo sapiens, UniProt P16591). The assay can be described thus: Inhibition of FER in human HeLa cells lysate at 50 uM pre incubated for 15 mins followed by ATP acyl phosphate probe addition and measured after 10 mins by LC-MS/MS analysis relative to control. In kind it is subcellular. Conditions: time 25.0 min.
The target of assay [11] is p38 delta/gamma (Homo sapiens) (UniProt O15264+P53778). The assay can be described thus: Inhibition of p38d/p38g in human HeLa cells lysate at 10 uM pre incubated for 15 mins followed by ATP acyl phosphate probe addition and measured after 10 mins by LC-MS/MS analysis relative to control. In kind it is subcellular. Conditions: time 25.0 min.

Calls of active or inactive are those of the source. The rule behind the calls is not given here.

Sequence of Tyrosine-protein kinase receptor UFO (P30530 whole entry, the tested form may be a part): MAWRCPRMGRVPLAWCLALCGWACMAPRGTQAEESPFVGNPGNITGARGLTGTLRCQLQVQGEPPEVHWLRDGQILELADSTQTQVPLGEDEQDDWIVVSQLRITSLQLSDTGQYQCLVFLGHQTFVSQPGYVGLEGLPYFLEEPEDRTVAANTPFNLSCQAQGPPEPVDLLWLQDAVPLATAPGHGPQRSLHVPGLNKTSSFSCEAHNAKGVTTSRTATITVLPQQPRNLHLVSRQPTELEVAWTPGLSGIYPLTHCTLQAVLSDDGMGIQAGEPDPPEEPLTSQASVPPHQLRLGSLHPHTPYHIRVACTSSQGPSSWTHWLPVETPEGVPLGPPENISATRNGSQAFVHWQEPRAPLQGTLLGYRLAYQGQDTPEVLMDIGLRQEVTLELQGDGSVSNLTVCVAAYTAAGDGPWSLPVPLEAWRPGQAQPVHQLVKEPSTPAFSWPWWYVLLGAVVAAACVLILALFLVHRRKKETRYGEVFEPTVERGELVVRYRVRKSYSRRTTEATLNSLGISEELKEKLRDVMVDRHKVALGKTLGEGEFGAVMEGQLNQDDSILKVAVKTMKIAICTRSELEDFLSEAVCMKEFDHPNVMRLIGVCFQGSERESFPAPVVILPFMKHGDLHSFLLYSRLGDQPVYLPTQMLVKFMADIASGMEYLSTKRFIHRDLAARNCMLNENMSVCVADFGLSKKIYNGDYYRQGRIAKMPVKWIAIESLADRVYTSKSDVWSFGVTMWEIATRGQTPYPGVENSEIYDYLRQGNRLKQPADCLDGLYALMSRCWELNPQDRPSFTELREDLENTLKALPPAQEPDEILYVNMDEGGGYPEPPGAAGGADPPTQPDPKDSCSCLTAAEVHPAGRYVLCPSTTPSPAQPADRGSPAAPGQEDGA
Sequence of Tyrosine-protein kinase Fer (P16591 whole entry, looked up): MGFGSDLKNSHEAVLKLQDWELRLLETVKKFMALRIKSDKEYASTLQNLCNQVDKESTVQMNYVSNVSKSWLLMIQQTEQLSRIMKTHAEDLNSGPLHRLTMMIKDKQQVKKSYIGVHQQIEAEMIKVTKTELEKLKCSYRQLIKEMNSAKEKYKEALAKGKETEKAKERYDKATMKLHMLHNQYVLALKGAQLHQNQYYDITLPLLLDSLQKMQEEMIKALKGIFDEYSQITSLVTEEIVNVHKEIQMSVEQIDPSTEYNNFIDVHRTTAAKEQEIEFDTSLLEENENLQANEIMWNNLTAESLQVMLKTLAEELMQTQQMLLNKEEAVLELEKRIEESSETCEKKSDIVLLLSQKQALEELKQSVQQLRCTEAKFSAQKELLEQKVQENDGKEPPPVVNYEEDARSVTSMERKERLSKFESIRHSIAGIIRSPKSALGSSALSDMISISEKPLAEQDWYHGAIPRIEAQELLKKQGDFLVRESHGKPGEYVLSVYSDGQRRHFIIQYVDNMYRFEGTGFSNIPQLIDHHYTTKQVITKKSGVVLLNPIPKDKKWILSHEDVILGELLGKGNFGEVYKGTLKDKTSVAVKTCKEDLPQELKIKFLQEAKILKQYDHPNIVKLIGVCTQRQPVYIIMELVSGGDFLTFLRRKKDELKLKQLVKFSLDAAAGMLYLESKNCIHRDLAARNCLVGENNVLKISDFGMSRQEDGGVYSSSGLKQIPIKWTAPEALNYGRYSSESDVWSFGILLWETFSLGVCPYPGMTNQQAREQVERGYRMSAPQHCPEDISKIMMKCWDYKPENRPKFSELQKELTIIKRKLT
Sequence of Serine/threonine-protein kinase 24 (Q9Y6E0 whole entry): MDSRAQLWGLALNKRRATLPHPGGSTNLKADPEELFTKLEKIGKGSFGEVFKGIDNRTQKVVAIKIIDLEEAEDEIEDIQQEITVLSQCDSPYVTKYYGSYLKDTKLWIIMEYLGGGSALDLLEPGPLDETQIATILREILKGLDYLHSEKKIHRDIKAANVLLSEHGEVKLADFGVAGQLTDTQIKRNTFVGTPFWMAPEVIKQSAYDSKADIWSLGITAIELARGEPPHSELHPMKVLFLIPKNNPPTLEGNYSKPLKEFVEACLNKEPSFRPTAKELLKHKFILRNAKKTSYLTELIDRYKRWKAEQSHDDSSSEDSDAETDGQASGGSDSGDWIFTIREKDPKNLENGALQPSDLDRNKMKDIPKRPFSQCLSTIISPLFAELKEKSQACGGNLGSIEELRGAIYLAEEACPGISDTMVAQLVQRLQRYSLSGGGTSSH

`CCOc1cc(N2CCC(O)CC2)ccc1Nc1ncc2c(n1)N(C)c1ccccc1C(=O)N2C`: the inhibition (as a rule, the share of the control response that was lost under treatment) in [1] stood at 6.5%; in [2], 9.9%; in [5], 0.3%; in assay [6], 9.9%; in [9], 2%; in [10], 14.8%. In addition, in assay [11], the inhibition was 100%. Also, the result in assay [3] was Active. In addition, the IC50 in assay [4], in assay [7] and in assay [8] was above 50 µM each time.

(Values after ChEMBL document CHEMBL5661979, “Pharmacological inhibition of BMK1 suppresses tumor growth through promyelocytic leukemia protein” (Cancer Cell, 2010).)
